Experiments:
[1] = Tmax in ICR mouse at 30 mg/kg, po measured up to 24 hrs by LC-MS/MS analysis; type: ADME, organism-based; conditions: in vivo
How it was run: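 Male ICR mice (25.1–28.8 g, n=9), fasted overnight (12 h), single oral gavage 30 mg/kg as 3 mg/mL in 0.5% CMC-Na with 0.2% Tween 80. Venous blood drawn into EDTA-K2 at 0, 0.25, 0.5, 1, 2, 4, 8, 24 h. Plasma protein-precipitated with ACN and run on LC-MS/MS (C18, formic acid/ACN). Noncompartmental parameters taken from composite mean concentration-time data.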

[2] = target: Serine/threonine-protein kinase MAK (Homo sapiens) (UniProt P20794); experiment: Inhibition of MAK (unknown origin) assessed as enzyme activity at 1 uM preincubated for 20 mins followed by ATP addition and measured after 120 mins in presence of [33P-gamma] ATP by hotspot kinase assay relative to control; parameters: scale not given: the % may be the effect or the level left; conditions: time 140.0 min
How it was run: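 Radiometric filter-binding kinase assay, buffer pH 7.5 with 10 mM MgCl2 and 1% DMSO. Compound tested at a single 1.0 μM, preincubated 20 min at 25 °C. Reaction started with ATP/[γ-33P]ATP at 10 μM final, run 120 min at 25 °C. Remaining % enzyme activity reported, n=2.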

[3] = target: Cyclin-dependent kinase 7/ cyclin H (Homo sapiens, UniProt P50613); experiment: Inhibition of CDK7/Cyclin H (unknown origin) preincubated for 20 mins followed by ATP addition and measured after 120 mins in presence of [33P-gamma] ATP by hotspot kinase assay; type: protein-complex assay
How it was run: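 Radiometric filter-binding assay: kinase and substrate in 20 mM Hepes pH 7.5, 10 mM MgCl2, 1 mM EGTA, 0.02% Brij35, 0.02 mg/mL BSA, 0.1 mM Na3VO4, 2 mM DTT, 1% DMSO. Compound (top 1/10/27 μM, 3-fold serial dilutions) preincubated 20 min at 25 °C. ATP plus [γ-33P]ATP added to 10 μM final, reacted 120 min at 25 °C. IC50 from curve fit, duplicate mean.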

[4] = test system: HCT-116; experiment: Antiproliferative activity against human HCT-116 cells assessed as inhibition of cell growth incubated for 72 hrs by Celltiter-Glo luminescent assay; type: functional, cell-based; conditions: HCT-116, 72 h
How it was run: (§1)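 Cells seeded in growth medium and held overnight at 37 °C; medium-only wells served as background. DMSO stocks were diluted in medium to 3× final and added; cells incubated 72 h at 37 °C, 5% CO2. Viability read by CellTiter-Glo luminescence after 60 min at room temperature. IC50 from curve fit, mean of duplicate.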

[5] = test system: NCI-N87; experiment: Antiproliferative activity against human NCI-N87 cells assessed as inhibition of cell growth incubated for 72 hrs by Celltiter-Glo luminescent assay; type: functional, cell-based; conditions: NCI-N87, 72 h; how it was run: as §1
[6] = Volume of distribution at steady state in ICR mouse at 2 mg/kg, iv measured up to 24 hrs by LC-MS/MS analysis; type: ADME, organism-based; conditions: in vivo, read-out: Vdss
How it was run: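 Male ICR mice (25.1–28.8 g, n=9), fasted 12 h, given a single i.v. dose of 2.0 mg/kg at 0.4 mg/mL in DMSO/PEG200/saline (1:1:3). Blood sampled at 0, 0.083, 0.25, 0.5, 1, 2, 4, 8, 24 h. Plasma ACN-precipitated and quantified by LC-MS/MS. Parameters derived from composite mean plasma concentration-time data.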

[7] = AUC (0 to infinity) in ICR mouse at 2 mg/kg, iv measured up to 24 hrs by LC-MS/MS analysis; type: ADME, organism-based; parameters: route intravenous, dose 2 mg/kg, time <=24; conditions: in vivo

Chain of Cyclin-dependent kinase 7/ cyclin H (P51946 whole entry): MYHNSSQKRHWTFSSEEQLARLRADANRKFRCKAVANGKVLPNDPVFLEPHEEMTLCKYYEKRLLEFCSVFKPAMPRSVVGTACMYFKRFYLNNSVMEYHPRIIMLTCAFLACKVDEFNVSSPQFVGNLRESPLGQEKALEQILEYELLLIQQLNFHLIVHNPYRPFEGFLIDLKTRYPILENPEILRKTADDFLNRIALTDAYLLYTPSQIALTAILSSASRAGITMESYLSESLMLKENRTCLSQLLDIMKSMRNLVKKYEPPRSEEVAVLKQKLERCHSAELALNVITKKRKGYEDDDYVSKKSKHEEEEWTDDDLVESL
Chain of Cyclin-dependent kinase 7/ cyclin H (P50613 whole entry): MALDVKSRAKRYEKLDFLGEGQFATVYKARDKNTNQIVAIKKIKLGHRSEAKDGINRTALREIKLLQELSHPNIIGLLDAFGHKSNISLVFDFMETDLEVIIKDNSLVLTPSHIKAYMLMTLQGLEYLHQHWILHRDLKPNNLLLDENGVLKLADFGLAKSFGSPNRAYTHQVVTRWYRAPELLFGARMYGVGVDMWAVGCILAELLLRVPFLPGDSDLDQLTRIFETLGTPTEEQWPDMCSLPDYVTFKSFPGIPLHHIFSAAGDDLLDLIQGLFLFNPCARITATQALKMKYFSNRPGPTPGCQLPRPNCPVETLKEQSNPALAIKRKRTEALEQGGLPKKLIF
Chain of Serine/threonine-protein kinase MAK (Homo sapiens) (P20794 whole entry): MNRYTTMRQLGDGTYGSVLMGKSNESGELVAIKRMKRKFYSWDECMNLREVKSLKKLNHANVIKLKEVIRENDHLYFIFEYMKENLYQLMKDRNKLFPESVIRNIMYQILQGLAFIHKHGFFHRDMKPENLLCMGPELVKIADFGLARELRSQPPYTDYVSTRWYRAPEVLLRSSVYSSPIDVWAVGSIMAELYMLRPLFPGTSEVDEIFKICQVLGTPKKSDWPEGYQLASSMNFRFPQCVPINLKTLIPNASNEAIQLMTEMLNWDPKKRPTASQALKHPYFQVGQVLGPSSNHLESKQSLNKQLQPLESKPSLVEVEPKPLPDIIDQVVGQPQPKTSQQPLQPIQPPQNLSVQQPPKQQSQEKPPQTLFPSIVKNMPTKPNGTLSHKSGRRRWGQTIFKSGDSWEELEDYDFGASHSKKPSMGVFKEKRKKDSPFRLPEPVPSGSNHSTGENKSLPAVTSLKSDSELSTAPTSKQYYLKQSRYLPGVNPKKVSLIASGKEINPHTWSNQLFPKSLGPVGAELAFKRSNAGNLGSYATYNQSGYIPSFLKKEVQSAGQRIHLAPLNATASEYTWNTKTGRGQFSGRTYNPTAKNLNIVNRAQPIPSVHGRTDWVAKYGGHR

Q: What does the source list for `COc1cc(F)ccc1-c1nc(Nc2ccc3c(N4CCOCC4)c(C(C)=O)c(=O)oc3c2)ncc1F`?
A: Tmax [1]: 15 min; Activity [2]: < 10%; IC50 [3]: 16600 nM; IC50 [4]: 280 nM; IC50 [5]: 600 nM; Vd [6]: 0.67 L/kg; AUC(0-inf) [7]: 561 ng·h/mL
